Laboratory results reported in ChEMBL document CHEMBL1121824, “1-Aryl-3-azabicyclo[3.1.0]hexanes, a new series of nonnarcotic analgesic agents” (1981).

Legend:
Type in all cases: functional
[1] = tested on: Rattus norvegicus; assay: Analgesic activity was measured using inflamed rat paw pressure threshold method expressed as ED50 (sc)
How it was run: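 Paw-pressure threshold in rats, left hind paw injected with 0.1 mL 20% brewers' yeast; threshold recorded 2 h post-yeast. Compound given subcutaneously in normal saline at times set by duration of action. Positive = ≥100% threshold rise; ED50 with 95% confidence limits via Finney linear arc sine transformation.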

[2] = tested on: Rattus norvegicus; assay: Analgesic activity was assessed for inflamed rat-paw reversal of abnormal (three legged) gait expressed as ED50 (sc)
How it was run: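 Yeast (brewers') injected into plantar surface of left hind paw; gait scored 0–2 at 3 h. Rats scoring 2 received compound subcutaneously in normal saline; postdrug scores taken at set intervals. ≥50% gait reduction counted positive; ED50 = dose lowering score 2 to 1 in 50% of rats.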

[3] = tested on: Rattus norvegicus; assay: Analgesic activity was measured using inflamed rat paw pressure threshold method expressed as ED50 (po)
How it was run: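 Modified Randall–Selitto: left hind paw sensitised with 0.1 mL 20% aqueous brewers' yeast, pressure-pain threshold read 2 h after yeast. Oral dosing in 2% starch/5% PEG 400/Tween 80, timed to peak effect. ≥100% threshold elevation positive; ED50 (dose giving this in 50% of rats) with 95% limits by Finney arc sine method.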

[4] = tested on: Rattus norvegicus; assay: Analgesic activity for inflamed rat-paw reversal of abnormal (three legged) gait expressed as ED50 (po).
How it was run: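 Rats given brewers' yeast in plantar surface of left hind paw; 3 h later gait scored 0 (normal) to 2 (maximal abnormal). Rats scoring 2 dosed orally in 2% starch suspension with 5% PEG 400 and Tween 80; gait rescored at set intervals. ED50 = dose reducing score from 2 to 1 in 50% of rats.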

[5] = tested on: Mus musculus; assay: Analgesic activity was measured using mouse anti-writhing method expressed as ED50 (po)
How it was run: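 Mice in pairs; writhing induced by intraperitoneal phenyl-p-quinone 1 mg/kg. Compound given orally in 2% starch suspension with 5% PEG 400 and a drop of Tween 80.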

[6] = Rattus norvegicus, po, read-out: ED50
[7] = Mus musculus, po, read-out: ED50

Cl.Oc1cccc(C23CNCC2C3)c1 (stereo not given)
ED50 [1]: > 25 mg/kg
ED50 [2]: 16 mg/kg

Cl.FC(F)(F)c1ccc(C23CNCC2C3)cc1 (stereo not given)
ED50 [3, 6]: 40 mg/kg
ED50 [4, 6]: 38 mg/kg
ED50 [5, 7]: > 100 mg/kg

CC(C)c1ccc(C23CNCC2C3)cc1.Cl (stereo not given)
ED50 [1]: > 25 mg/kg
ED50 [2]: 9 mg/kg
ED50 [5, 7]: 30 mg/kg

COc1cccc(C23CC2CN(C)C3)c1.Cl (stereo not given)
ED50 [4, 6]: > 100 mg/kg

Cl.Clc1cccc(C23CNCC2C3)c1 (stereo not given)
ED50 [3, 6]: 50 mg/kg
ED50 [4, 6]: > 50 mg/kg
ED50 [5, 7]: 34 mg/kg

CN1CC2CC2(c2ccc(Cl)cc2)C1.Cl (stereo not given)
ED50 [3, 6]: 60 mg/kg
ED50 [4, 6]: > 50 mg/kg
ED50 [5, 7]: < 100 mg/kg

COc1ccc(C23CNCC2C3)cc1.Cl (stereo not given)
ED50 [3, 6]: 49 mg/kg
ED50 [4, 6]: 24 mg/kg
ED50 [5, 7]: 4 mg/kg

COc1ccc(C23CNCC2C3)cc1Br.Cl (stereo not given)
ED50 [4, 6]: > 25 mg/kg

Cl.Fc1ccc(C23CNCC2C3)cc1 (stereo not given)
ED50 [3, 6]: 14 mg/kg
ED50 [4, 6]: > 50 mg/kg
ED50 [5, 7]: 34 mg/kg

Cl.FC(F)(F)c1cc(C23CNCC2C3)ccc1Cl (stereo not given)
ED50 [4, 6]: 177 mg/kg

COc1cccc(C23CNCC2C3)c1.Cl (stereo not given)
ED50 [4, 6]: 177 mg/kg

Cl.Fc1cccc(C23CNCC2C3)c1 (stereo not given)
ED50 [3, 6]: 67 mg/kg
ED50 [4, 6]: > 50 mg/kg
ED50 [5, 7]: 21 mg/kg

Cl.Oc1ccc(C23CNCC2C3)cc1 (stereo not given)
ED50 [4, 6]: > 200 mg/kg

Cl.Clc1ccc(C23CNCC2C3)cc1Cl (stereo not given)
ED50 [4, 6]: 141 mg/kg

CCCCCCc1ccc(C23CNCC2C3)cc1.Cl (stereo not given)
ED50 [4, 6]: > 50 mg/kg

Cc1ccccc1C12CNCC1C2.Cl (stereo not given)
ED50 [4, 6]: > 50 mg/kg
ED50 [5, 7]: > 50 mg/kg

CCOc1ccc(C23CNCC2C3)cc1.Cl (stereo not given)
ED50 [4, 6]: 29 mg/kg

CC(C)(C)c1ccc(C23CNCC2C3)cc1.Cl (stereo not given)
ED50 [4, 6]: > 200 mg/kg

Cc1cccc(C23CNCC2C3)c1.Cl (stereo not given)
ED50 [3, 6]: 25 mg/kg
ED50 [4, 6]: > 50 mg/kg
ED50 [5, 7]: 18 mg/kg

Cc1ccc(C23CC2CN(CC2CC2)C3)cc1.Cl (stereo not given)
ED50 [4, 6]: > 50 mg/kg

C=CCN1CC2CC2(c2ccc(C)cc2)C1.Cl (stereo not given)
ED50 [4, 6]: > 50 mg/kg

Cc1ccc(C23CC2CN(C)C3)cc1.Cl (stereo not given)
ED50 [3, 6]: 24 mg/kg
ED50 [4, 6]: 20 mg/kg
ED50 [5, 7]: 16 mg/kg

Brc1ccc(C23CNCC2C3)cc1.Cl (stereo not given)
ED50 [4, 6]: 141 mg/kg

CN1CC2CC2(c2cccc(O)c2)C1.Cl (stereo not given)
ED50 [1]: 25 mg/kg
ED50 [4, 6]: > 50 mg/kg
ED50 [5, 7]: > 50 mg/kg

Cl.Clc1ccccc1C12CNCC1C2 (stereo not given)
ED50 [4, 6]: > 100 mg/kg

CCc1ccc(C23CNCC2C3)cc1.Cl (stereo not given)
ED50 [3, 6]: 25 mg/kg
ED50 [4, 6]: 13 mg/kg
ED50 [5, 7]: 24 mg/kg

CCCCCCN1CC2CC2(c2ccc(C)cc2)C1.Cl (stereo not given)
ED50 [4, 6]: > 50 mg/kg

Cl.FC(F)(F)c1cccc(C23CNCC2C3)c1 (stereo not given)
ED50 [3, 6]: 50 mg/kg
ED50 [4, 6]: 28 mg/kg
ED50 [5, 7]: 29 mg/kg

Cl.c1ccc(C23CNCC2C3)cc1 (single isomer, unassigned; (+))
ED50 [3]: 79 mg/kg
ED50 [4]: 125 mg/kg

Cl.c1ccc(C23CNCC2C3)cc1 (single isomer, unassigned; (-))
ED50 [3]: 43 mg/kg
ED50 [4]: >200 mg/kg
ED50 [5]: <50 mg/kg

Cc1ccc(C23CNCC2C3)cc1.Cl (single isomer, unassigned; (-)) [BICIFADINE HYDROCHLORIDE]
ED50 [3]: >25 mg/kg
ED50 [4]: >200 mg/kg

Cl.Clc1ccc(C23CNCC2C3)cc1 (stereo in doubt; 2a)
ED50 [3]: 21 mg/kg
ED50 [4]: 31 mg/kg
ED50 [5]: 21 mg/kg

Cc1ccc(C23CNCC2C3)cc1.Cl (stereo in doubt; 2b) [BICIFADINE HYDROCHLORIDE]
ED50 [3]: 11 mg/kg
ED50 [4]: 18 mg/kg
ED50 [2]: 4 mg/kg
ED50 [5, 7]: 13 mg/kg

Cl.c1ccc(C23CNCC2C3)cc1 (stereo in doubt; 2c)
ED50 [3, 6]: 71 mg/kg
ED50 [4]: 70 mg/kg
ED50 [5, 7]: < 100 mg/kg

Cc1ccc(C23CNCC2C3)cc1.Cl (stereo in doubt; 2v) [BICIFADINE HYDROCHLORIDE]
ED50 [3]: <25 mg/kg
ED50 [4]: 17 mg/kg

Cl.Clc1ccc(C23CNCC2C3)cc1 (stereo in doubt; 2x)
ED50 [3]: 13 mg/kg
ED50 [4]: 25 mg/kg
ED50 [5]: 19 mg/kg

Cl.Clc1ccc(C23CNCC2C3)cc1 (stereo in doubt; 2y (-))
ED50 [3]: >50 mg/kg
ED50 [4]: 150 mg/kg
ED50 [5]: <100 mg/kg

CC(=O)Oc1ccccc1C(=O)O [ASPIRIN]
ED50 [3, 6]: 150 mg/kg
ED50 [4, 6]: 74 mg/kg
ED50 [5, 7]: 29 mg/kg

COc1ccc2c3c1O[C@H]1[C@@H](O)C=C[C@H]4[C@@H](C2)N(C)CC[C@@]341.COc1ccc2c3c1O[C@H]1[C@@H](O)C=C[C@H]4[C@@H](C2)N(C)CC[C@@]341.O.O=P(O)(O)O.O=P(O)(O)O [CODEINE PHOSPHATE]
ED50 [3, 6]: 43 mg/kg
ED50 [4, 6]: 51 mg/kg
ED50 [5, 7]: 9 mg/kg
